Screens deposited in PubChem by Broad Institute.
An excerpt weighted towards active compounds, which were near 2.6% of everything screened.
ERAP1 inh: human ERAP1 aminopeptidase inhibitors, primary screen, biochemical, single point, plate reader | recombinant ERAP1, Leu-AMC fluorescence, 60 min | AID 652197, 2013 | inhibition, % at 10.7 µM | 340,000 compounds, 0.15% hits;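 active = mean replicate inhibition of at least 30%, or all replicates individually reaching that 30% level; inactive = mean below 30% and not every replicate reaching it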;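 note: 0% = neutral control wells and 100% = L-leucinethiol positive control wells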
Target sequence (Q9NZ08 whole entry, looked up): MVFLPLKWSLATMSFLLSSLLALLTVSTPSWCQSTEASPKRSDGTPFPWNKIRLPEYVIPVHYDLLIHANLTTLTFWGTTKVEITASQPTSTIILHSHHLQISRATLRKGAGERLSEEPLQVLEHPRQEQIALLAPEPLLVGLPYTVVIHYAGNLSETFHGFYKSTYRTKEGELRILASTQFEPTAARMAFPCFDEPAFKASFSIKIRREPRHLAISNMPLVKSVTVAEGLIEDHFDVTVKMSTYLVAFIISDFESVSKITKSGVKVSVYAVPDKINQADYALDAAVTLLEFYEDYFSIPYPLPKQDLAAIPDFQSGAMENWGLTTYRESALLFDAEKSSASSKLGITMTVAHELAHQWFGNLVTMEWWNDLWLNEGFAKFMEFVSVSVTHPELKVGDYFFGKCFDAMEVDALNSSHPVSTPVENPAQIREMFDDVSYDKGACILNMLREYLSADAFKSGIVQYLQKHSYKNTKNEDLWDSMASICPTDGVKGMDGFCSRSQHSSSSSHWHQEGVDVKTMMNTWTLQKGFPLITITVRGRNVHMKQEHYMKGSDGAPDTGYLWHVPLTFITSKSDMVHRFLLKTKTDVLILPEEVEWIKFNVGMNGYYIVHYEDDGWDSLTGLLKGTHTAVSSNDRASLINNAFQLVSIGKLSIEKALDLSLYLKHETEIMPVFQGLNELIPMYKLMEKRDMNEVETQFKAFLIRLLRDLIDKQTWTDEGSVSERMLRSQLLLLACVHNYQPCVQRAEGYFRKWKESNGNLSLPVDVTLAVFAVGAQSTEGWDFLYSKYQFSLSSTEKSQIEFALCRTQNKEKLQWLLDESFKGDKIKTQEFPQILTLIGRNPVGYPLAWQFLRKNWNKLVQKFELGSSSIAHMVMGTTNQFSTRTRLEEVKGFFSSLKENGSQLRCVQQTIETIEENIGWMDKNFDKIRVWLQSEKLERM
GSIS activator: GLuc luminescence reporter in INS-1E cells, primary screen for activators of glucose-dependent secretion of insulin; INS-1E GLuc reporter insulin secretion, 2-3 h; activation, % at 16.6 µM; 370,000 compounds, 0.61% hits;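 active = lowest replicate activation of at least 40%, so every replicate reaches that level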;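 note: 0% = median of neutral control wells and 100% = median of IBMX positive control wells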
miR-122 sensor: miR-122 Renilla sensor signal increase in Huh7, primary screen, miR-122 inhibitor project, cell-based, single point, plate reader | Huh7 miR-122 Renilla luciferase sensor, 48 h; neutral wells = 0, positive control = 100 | activation (reporter increase), % at 12.5 µM | AID 602342, 2012 | 340,000 compounds, 0.3% hits;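 active = mean replicate activation score at least 90 and every replicate individually at or above 90; inconclusive = only one of the two criteria met; inactive = neither criterion met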;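 note: higher luciferase means less miR-122 activity so hits act as miR-122 inhibitors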
DENV2 CPE rescue: inhibitors of DENV2 cytopathic effect, primary screen, cell-based, plate reader, single concentration. DENV2-infected cells, cytopathic effect rescue. CPE inhibition, % at 9.99 µM. 350,000 compounds, 1.7% hits. AID 651640, 2012; in the data active = CPE inhibition above about 20%, passing the limit was not always enough; inconclusive = no clear call, values can overlap the other calls; tested in BHK-21 cells;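 note: 0% = median of neutral control wells and 100% = median of positive control wells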
E-selectin induc: E-selectin induction in HUVECs, primary screen, imaging, HUVEC, immunofluorescence imaging, single point; P16581; normalized: neutral wells 0, TNF-alpha wells 100; 260,000 compounds, 0.37% hits; activation, % at 7.58 µM; AID 686992, 2013;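 active = mean E-selectin-positive cell signal at least 10% of the positive control, reached in at least 60% of replicates, without over 20% cell loss; inconclusive = no rule given, readout overlaps actives, possibly toxicity-flagged; inactive = the rest, including those meeting only one limit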
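Assay system: HUVEC primary endothelial cells. Input: 3,000 HUVEC seeded per well. Doses: one compound dose added by pin transfer. Read-out basis: % PE-positive cells. Benchmarks: TNF-alpha high, DMSO low. Detection: immunofluorescence imaging. Buffer or medium: EGM-2, gelatin.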
F508del corr: F508del CFTR correction, initial screen, CFBE line, single point. CFBE cells, YFP halide quenching; stimulated with forskolin plus potentiator P3; % fluorescence drop versus neutral controls. activity (quench increase), % at 7.58 µM. 350,000 compounds, 0.36% hits;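 active = mean added fluorescence quench of at least 8% versus neutral control, with both replicates also reaching 8%; inconclusive = only one of the mean or replicate conditions met; inactive = mean below 8% and not both replicates reaching 8%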;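 note: cells transiently co-express mutant CFTR-F508del with the halide-sensitive YFP; corrector assay measuring rescue of mutant channel to the surface after 24 h compound exposure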
Starred values were filed as active, the others as inactive; ? = inconclusive; . = no result given; [ ] = dose if it differs, or a comment.

SMILES	ERAP1 inh	GSIS activator	miR-122 sensor	DENV2 CPE rescue	E-selectin induc	F508del corr
O=C(C1=C[C@H](c2ccc(C(F)(F)F)cc2)C[C@H](OCc2ccc(CO)cc2)O1)N1CCCC1	-2	.	.	0	.	0
CCN1[C@@H]2c3ccc(/C=C/c4ccccc4)c(=O)n3C[C@H]1[C@H](CO)[C@H]2C(=O)N1CCOCC1	40*	1	1[16.7 µM]	-4	0	0
Cc1ccc(NC(=O)CC2NCCNC2=O)cc1 (stereo unspecified)	.	.	0	.	.	.
CCC(=O)N1[C@@H](CO)[C@@H](c2ccc(-c3ccccc3C)cc2)C12CN(C(C)=O)C2	1	-3	.	60*	0	0
CC1(Oc2cccc(F)c2)CCN(Cc2ccc3ccccc3c2)C1 (stereo unspecified)	-2	.	19	-7	0	0
O=C(C[C@@H]1C[C@H]2c3cc(NC(=O)Cc4ccncc4)ccc3O[C@H]2[C@@H](CO)O1)NCCN1CCCCC1	1	27	-7[16.7 µM]	35*	0	3
C[C@H]1CN([C@@H](C)CO)C(=O)Cc2cc(NS(=O)(=O)c3ccccc3)ccc2O[C@@H]1CN(C)C(=O)Nc1ccc2c(c1)OCO2	.	-2	8[16.7 µM]	.	1	0
CCOc1ccc(S(=O)(=O)NCc2ccco2)c2ccccc12	13	-4	122*	-9	.	0
CCC(=O)N1CCC2(CC1)CN(C(=O)c1ccccn1)[C@H](CO)c1c2c2ccc(OC)cc2n1C	.	16	.	10	0	-2
CO[C@H]1CN(C)C(=O)c2cc(NC(=O)c3ccc(Oc4ccccc4)cc3)ccc2OC[C@@H](C)NC[C@H]1C	-2	11	.	26*	0	-9
CC=Cc1ccc2n(c1=O)C[C@@H]1[C@@H](CO)[C@H](C(=O)NCC)[C@H]2N1C(C)=O (mixture of isomers)	1	3	-5[16.7 µM]	-5	0	0
COc1ccc(/C=C/C(=O)NC(=S)Nc2ccc(S(N)(=O)=O)cc2)cc1OC	-2	44*	-10	0	0	3
C[C@H](CO)N1C[C@H](C)[C@@H](CN(C)Cc2ccc(Cl)c(Cl)c2)Oc2ccc(NC(=O)Cn3cnnn3)cc2C1=O	1	14	-2[16.7 µM]	?	0	1
C[C@H](NC(=O)c1ncn(Cc2ccccc2)c1C(=O)N[C@@H](C)c1ccccc1)c1ccccc1	-3	27	-1	75*	0	-2
O=C(NC(Cc1ccccc1)C(=O)N1CCN(S(=O)(=O)c2ccccc2F)CC1)c1ccccc1 (stereo unspecified)	1	27	-2	7	-1	8.7*
O=C(C[C@H]1CC[C@H]2[C@@H](COC[C@H](O)CN2CC2CCOCC2)O1)N1CCOCC1	-1	8	-1[16.7 µM]	-3	0	-1
C[C@@H]1CN([C@H](C)CO)C(=O)c2cc(NC(=O)CCCN(C)C)ccc2O[C@@H](C)CCCCO[C@H]1CN(C)Cc1ccc2c(c1)OCO2	-1	5	-2[16.7 µM]	-14	0	2
CCOc1ccc(N)c(SSc2cc(OCC)ccc2N)c1	38*	10	.	-5	0	-2
CN(C)CCNc1nc2sc3c(c2c(=O)n1-c1ccc(F)cc1)CCCCC3	15	10	.	26*	0	0
C[C@H](CO)N1C[C@H](C)[C@H](CN(C)C(=O)Nc2ccccc2)Oc2ncccc2C1=O	49*	28	2[16.7 µM]	-2	0	-2
O=C(C[C@@H]1CC[C@H]2[C@@H](COC[C@@H](O)CN2Cc2cccc(C(F)(F)F)c2)O1)NCCc1ccccc1	-5	-14	0[16.7 µM]	26*	0	1
CCOC(=O)N(C)[C@H]1C[C@H]2c3cc(-c4ccccc4C)ccc3CCN2C[C@H]1[C@H](C)O	-1	-44	.	14	0	2
CCNC(=O)[C@H]1[C@H](CO)[C@H]2Cn3c(ccc(-c4cccc(F)c4)c3=O)[C@H]2N1Cc1cc(F)ccc1F	-2	1	.	-8	-1	.
COc1ccc(CN(C)C[C@@H]2Oc3c(NC(=O)Nc4ccc(F)cc4)cccc3C(=O)N([C@@H](C)CO)C[C@H]2C)cc1	0	-30	29[16.7 µM]	-1	261*	2
NC(c1csc(Nc2ccc(C(=O)NCCCO)cn2)n1)C1CCCCC1 (stereo unspecified)	-3	-7	10	2	0	-1
SMILES	ERAP1 inh	GSIS activator	miR-122 sensor	DENV2 CPE rescue	E-selectin induc	F508del corr
C[C@@H]1CN([C@H](C)CO)C(=O)c2cc(C#Cc3ccncc3)cnc2O[C@H]1CN(C)C(=O)CN(C)C	0	14	-10[16.7 µM]	-2	0	-1
O=C1CCCC2=C1C(c1ccc3c(c1)OCO3)c1c([nH]n(-c3ccccc3)c1=O)N2 (stereo unspecified)	.	.	191*	.	.	.
CN(C)CC(=O)N1[C@@H]2c3ccc(-c4ccccc4)c(=O)n3C[C@@H]2[C@@H](CO)[C@@H]1C(=O)NC1CCC1	2	0	.	0	0	.
Cc1ccccc1-c1cnc2c(c1)C(=O)N([C@@H](C)CO)C[C@H](C)[C@@H](CN(C)C(=O)c1ccc(F)cc1)O2	1	-21	.	3	1	0
CCC(=O)N1C[C@H](C)[C@@H](OC)CN(C)C(=O)c2ccc(NC(=O)C3CCOCC3)cc2OC[C@@H]1C	-3	-2	.	-4	0	0
COc1cc(CCCN2CCNC[C@H]2Cc2ccc(O)cc2)cc(OC)c1OC	1	.	.	3	0	-1
CC(C)NC(=O)N(C)C[C@H]1Oc2ccc(NC(=O)CCC(F)(F)F)cc2CC(=O)N([C@@H](C)CO)C[C@H]1C	0	11	-6[16.7 µM]	4	55*	1
COc1ccccc1NC(=O)c1cc[n+](C)cc1	103*	9	2	-1	.	1
Cc1cccc(C)c1N=Nc1c(C)cc(O)cc1C	-5	571*	36	?	1	-1
COCC(=O)Nc1ccc2c(c1)[C@@H]1C[C@H](CC(=O)N3CCN(C)CC3)O[C@@H](CO)[C@@H]1O2	.	4	-3[16.7 µM]	3	0	-1
C/C=C/c1ccc2c(c1)O[C@H](CN(C)C(C)=O)[C@@H](C)CN([C@@H](C)CO)S2(=O)=O	-3	4	5[16.7 µM]	2	2	0
Fc1ccc(-n2c(-c3cccs3)nc3nc4ccccc4nc32)cc1	.	9	.	.	36*	.
COc1cccc(S(=O)(=O)N(C)C[C@H]2Oc3cc(C#CCC(C)C)ccc3S(=O)(=O)N([C@@H](C)CO)C[C@@H]2C)c1	1	-19	30[16.7 µM]	3	1	-3
COc1ccc(S(=O)(=O)N(C)C[C@H]2OCCCC[C@H](C)Oc3ccc(NS(=O)(=O)c4ccc(Cl)cc4)cc3C(=O)N([C@H](C)CO)C[C@H]2C)cc1	3	12	.	21*	0	4
